For series [1], the species on record is Homo sapiens. The experiment in a line: Selectivity ratio of Ki for PI3Kbeta (unknown origin) to Ki for PI3Kgamma (unknown origin).
The species named for series [2] is Homo sapiens. The experiment in a line: Selectivity ratio of Ki for PI3Kalpha (unknown origin) to Ki for PI3Kgamma (unknown origin).
The species named for series [3] is Homo sapiens. As to the kind of experiment: Selectivity ratio of Ki for PI3Kdelta (unknown origin) to Ki for PI3Kgamma (unknown origin).
Series [4] deals with T1, Phosphatidylinositol 4,5-bisphosphate 3-kinase catalytic subunit gamma isoform (Homo sapiens, UniProt P48736). As to the kind of experiment: Inhibition of PI3Kgamma (unknown origin) using PIP2 as substrate after 15 mins in presence of [33P-ATP] by liquid scintillation counting method.
The subject of series [5] is Mus musculus. As to the kind of experiment: Anti-inflammatory activity in MOG (35 to 55 residues)-induced EAE C57BL/6 mouse model assessed as inhibition of development of clinical symptoms at 3 to 30 mg/kg, po bid […]. The class given is functional, organism-based. In outline: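 C57BL6 mice immunized with myelin oligodendrocyte glycoprotein in complete Freund's adjuvant containing Mycobacterium tuberculosis. Oral dosing BID at 3, 10 and 30 mg/Kg began at a clinical score of 0.5-1. Vehicle and positive-control groups were run alongside. Read-out: clinical EAE score plotted against time after onset.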

In series [6] the target is Phosphatidylinositol-4,5-bisphosphate 3-kinase, catalytic subunit gamma (Rattus norvegicus, UniProt D3ZFJ0). The experiment in a line: Inhibition of PI3Kgamma in rat spleenocytes assessed as inhibition of MCP1-induced Akt phosphorylation at […] residue preincubated for 1 hr followed by MCP1 stimulation for 3 mins by FACS analysis. The class given is cell-based. In a few lines:
(§1)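 Akt phosphorylation was induced by MCP-1 in THP-1 cells or in splenocytes.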
(Flow cytometry measures light scatter and fluorescence of single cells or particles in a stream.)

A short description of series [7]: Intrinsic clearance in rat hepatocytes assessed per million cells. The series is classed as ADME, cell-based, Hepatocyte. The following applies: read-out: CLH. In a few lines: (§2)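 Intrinsic clearance in rat, dog, monkey and human hepatocytes; units µL/min/M cells.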
Series [8] is described as follows: Intrinsic clearance in human hepatocytes assessed per million cells. The following applies: read-out: CLH. The class given is ADME, cell-based, Hepatocyte. In a few lines: as §2
The nature of series [9]: Clearance in iv dosed rat. To be noted: in vivo. The series is classed as ADME, organism-based. In outline:
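Rat, dog and monkey PK after dosing; clearance in mL/min/Kg.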

Series [10] deals with Mus musculus. The experiment in a line: Anti-inflammatory activity in MOG (35 to 55 residues)-induced EAE C57BL/6 mouse model assessed as inhibition of development of clinical symptoms at 1 mg/kg, po qd measured on day 8 post MOG (35 to 55 residues) immunization. The series is classed as functional, organism-based.
A short description of series [11]: Half life in iv dosed rat. The following applies: in vivo. The series is classed as ADME, organism-based.
Series [12] concerns the target T1, Phosphatidylinositol 4,5-bisphosphate 3-kinase catalytic subunit gamma isoform. As to the kind of experiment: Inhibition of PI3Kgamma in human THP1 cells assessed as inhibition of MCP1-induced Akt phosphorylation at […] residue preincubated for 1 hr followed by MCP1 stimulation for 3 mins by FACS analysis. The class given is cell-based. In a few lines:
as §1

The test system of series [13] is MDR1. The experiment in a line: Efflux ratio of permeability from basolateral to apical over apical to basolateral side in MDCK cells harboring MDR1. The series is classed as ADME, cell-based, Canis lupus familiaris. To be noted: dog. In a few lines: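 MDR1-MDCK monolayers; bidirectional transport. A-B permeability in x10-6 cm/s; efflux taken as the B-A/A-B ratio.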

A short description of series [14]: Lipophilicity, log D of the compound at pH 7.4. The series is classed as physicochemical. To be noted: buffer.

Calls of active or inactive are those of the source. No cut-off for these calls is given here.

These results are taken from ChEMBL document CHEMBL4118224, “Design and Synthesis of a Novel Series of Orally Bioavailable, CNS-Penetrant, Isoform Selective Phosphoinositide 3-Kinase γ (PI3Kγ) Inhibitors with Potential for the Treatment of Multiple Sclerosis (MS)” (J Med Chem, 2018).

In general, Ki refers to the equilibrium dissociation constant of an inhibitor or competing ligand from its target. Usually IC50 stands for the concentration at which inhibition is half-maximal. Broadly, the clearance is the volume of plasma or blood freed of the substance per unit of time. The half-life is the time in which the quantity being followed falls by half. One may read the efflux ratio as the permeability from basolateral to apical divided by that in the opposite direction, in the common usage. Usually logD stands for the decadic logarithm of the distribution of all forms, ionised or not, between an organic phase and buffer at a given pH.

T1 sequence (P48736 whole entry, the tested form may be a part, canonical isoform): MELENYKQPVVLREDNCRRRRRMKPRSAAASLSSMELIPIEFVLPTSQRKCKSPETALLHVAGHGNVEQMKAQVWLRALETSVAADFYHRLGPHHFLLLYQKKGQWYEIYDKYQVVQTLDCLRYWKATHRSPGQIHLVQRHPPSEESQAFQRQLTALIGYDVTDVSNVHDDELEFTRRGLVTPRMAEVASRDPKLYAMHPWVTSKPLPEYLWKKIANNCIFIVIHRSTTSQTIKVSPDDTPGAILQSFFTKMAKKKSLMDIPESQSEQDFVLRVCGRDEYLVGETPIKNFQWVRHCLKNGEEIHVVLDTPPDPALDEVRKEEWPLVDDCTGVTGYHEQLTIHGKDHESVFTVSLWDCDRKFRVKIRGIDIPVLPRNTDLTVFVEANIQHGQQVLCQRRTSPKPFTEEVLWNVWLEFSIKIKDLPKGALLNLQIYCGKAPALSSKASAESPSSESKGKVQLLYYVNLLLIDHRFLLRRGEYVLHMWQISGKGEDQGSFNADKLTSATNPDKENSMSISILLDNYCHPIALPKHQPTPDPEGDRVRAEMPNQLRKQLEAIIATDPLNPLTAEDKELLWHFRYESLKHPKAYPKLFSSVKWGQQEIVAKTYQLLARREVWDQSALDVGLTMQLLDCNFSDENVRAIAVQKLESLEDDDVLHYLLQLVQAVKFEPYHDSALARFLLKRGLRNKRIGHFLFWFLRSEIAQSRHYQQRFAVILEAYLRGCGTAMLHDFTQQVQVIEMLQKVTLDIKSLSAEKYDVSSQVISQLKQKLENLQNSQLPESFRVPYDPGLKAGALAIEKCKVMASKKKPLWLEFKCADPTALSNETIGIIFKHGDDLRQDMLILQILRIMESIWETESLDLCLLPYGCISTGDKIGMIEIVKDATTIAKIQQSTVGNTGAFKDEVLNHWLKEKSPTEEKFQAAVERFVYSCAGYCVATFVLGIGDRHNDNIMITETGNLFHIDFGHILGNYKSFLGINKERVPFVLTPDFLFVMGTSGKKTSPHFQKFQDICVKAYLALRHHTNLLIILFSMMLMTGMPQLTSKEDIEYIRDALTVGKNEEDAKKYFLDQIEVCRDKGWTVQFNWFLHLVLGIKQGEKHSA
Sequence of Phosphatidylinositol-4,5-bisphosphate 3-kinase, catalytic subunit gamma (D3ZFJ0 whole entry): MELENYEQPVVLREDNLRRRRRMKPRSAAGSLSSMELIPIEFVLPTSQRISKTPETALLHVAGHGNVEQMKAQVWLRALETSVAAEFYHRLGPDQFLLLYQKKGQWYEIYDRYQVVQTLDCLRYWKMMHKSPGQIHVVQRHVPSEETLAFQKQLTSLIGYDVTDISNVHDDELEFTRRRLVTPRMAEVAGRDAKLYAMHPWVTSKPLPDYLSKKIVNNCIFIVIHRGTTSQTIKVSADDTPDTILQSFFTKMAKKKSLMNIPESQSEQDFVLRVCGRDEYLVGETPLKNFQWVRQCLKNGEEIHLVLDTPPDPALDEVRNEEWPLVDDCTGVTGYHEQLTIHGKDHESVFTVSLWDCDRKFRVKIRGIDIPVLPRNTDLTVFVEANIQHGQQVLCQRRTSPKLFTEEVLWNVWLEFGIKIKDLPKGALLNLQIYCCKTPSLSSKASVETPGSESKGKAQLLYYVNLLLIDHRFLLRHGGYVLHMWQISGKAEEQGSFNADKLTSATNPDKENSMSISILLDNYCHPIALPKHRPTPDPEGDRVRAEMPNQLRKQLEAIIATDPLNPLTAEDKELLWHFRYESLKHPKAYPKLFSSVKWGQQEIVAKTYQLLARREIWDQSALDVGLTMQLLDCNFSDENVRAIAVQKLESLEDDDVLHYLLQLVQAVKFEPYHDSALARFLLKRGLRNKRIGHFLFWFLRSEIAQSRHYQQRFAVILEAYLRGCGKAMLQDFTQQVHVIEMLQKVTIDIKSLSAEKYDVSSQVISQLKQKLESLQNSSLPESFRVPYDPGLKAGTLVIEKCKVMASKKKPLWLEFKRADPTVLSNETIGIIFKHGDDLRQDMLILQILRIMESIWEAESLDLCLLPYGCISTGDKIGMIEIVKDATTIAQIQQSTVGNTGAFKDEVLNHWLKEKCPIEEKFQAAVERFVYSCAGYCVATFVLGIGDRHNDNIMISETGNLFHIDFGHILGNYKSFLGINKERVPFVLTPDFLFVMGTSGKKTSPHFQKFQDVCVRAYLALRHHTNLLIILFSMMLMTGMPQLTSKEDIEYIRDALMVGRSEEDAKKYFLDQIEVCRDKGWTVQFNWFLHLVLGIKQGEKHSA

As to `COc1cc(-c2ccc3c(n2)CN(c2cnn(C(C)(C)C#N)c2)C3=O)cnc1OC`, the Ratio Ki is 25 in series [1], 15 in series [2] and 10 in [3]. Further, the Ki in [4] was 0.028 µM.

Turning to `COc1cc(-c2ccc3c(n2)[C@@H](C)N(c2cnn(CC(F)(F)F)c2)C3=O)cnc1OC`, in series [5], the result was Active. In series [6], the IC50 was 0.21 µM.

On to `COc1cc(-c2ccc3c(n2)CN(c2cnn(CC(F)F)c2)C3=O)cnc1OC`, for which the Ratio Ki in series [1] came to 12; in [2] it was 22; in [3] it was 5. Moreover, in [4], the inhibition constant Ki is 0.009 µM.

As for `COc1cc(-c2ccc3c(n2)CN(c2cn[nH]c2)C3=O)cnc1OC`, the Ratio Ki in series [1] was 32; in series [2] it was 34; in [3], 42. The Ki in [4] is 0.011 µM.

For the compound `COc1cc(-c2ccc3c(c2)CN(c2cccc(CC#N)c2)C3=O)cnc1OC`, the results for the hepatocyte CLint in series [7] and in series [8] were 88 µL/min/1e6 cells and 30 µL/min/1e6 cells, respectively. The Ratio Ki in series [1] was determined as 11; in series [2] it was 40; in series [3], 16. The clearance in series [9] came to 160 mL/min/kg. Further, the Ki in series [4] turned out to be 0.035 µM.

For `CCCCCCCCc1ccc(CCC(N)(CO)CO)cc1`, the result in [10] was Active.

Regarding `COc1cc(-c2ccc3c(n2)C(C)(C)N(c2cnn(CC(F)(F)F)c2)C3=O)cnc1OC`, the Ratio Ki amounted to 12 in series [1], 33 in [2] and 10 in series [3]. Further, the half-life in series [11] is 6.6 h. In series [9], this compound yielded a clearance of 6.3 mL/min/kg. Also, the IC50 in [12] came out at 0.34 µM. For the same compound, in series [4], the Ki was determined as 0.011 µM.

As for `COc1cc(-c2ccc3c(n2)CN(c2cnn(CCC#N)c2)C3=O)cnc1OC`, the results for the Ratio Ki in series [1], in series [2] and in series [3] were 10, 11 and 4, respectively. Besides, the Ki in series [4] came to 0.02 µM.

For the compound `COc1cc(-c2ccc3c(n2)CN(c2cnn(C)c2)C3=O)cnc1OC`, the results for the Ratio Ki in [1], in series [2] and in [3] were 9, 5 and 3, respectively. Further, the efflux ratio in series [13] turned out to be 2.5. The Ki in series [4] was found to be 0.06 µM.

As to `COc1cc(-c2ccc3c(c2)CN(c2cnn(CC#N)c2)C3=O)cnc1OC`, the Ratio Ki in series [1] stood at 27; in series [2], 51; in series [3], 17. Further, the clearance in [9] is 56 mL/min/kg. Also, in series [4], the Ki came to 0.006 µM.

For `COc1ccc(-c2ccc3c(c2)CN(c2cccc(CC#N)c2)C3=O)cc1OC`, the hepatocyte CLint was found to be 111 µL/min/1e6 cells in series [7] and 26 µL/min/1e6 cells in [8]. The Ratio Ki in series [1] was more than 25; in series [2], more than 25; in series [3], 7. The clearance in series [9] amounted to 116 mL/min/kg. For the same compound, the logD in [14] was 4.1. Further, the Ki in series [4] is 0.16 µM.

For the compound `COc1cc(-c2ccc3c(n2)CN(c2cnn(CC#N)c2)C3=O)cnc1OC`, the Ki in series [4] was in the range of 0.003 to 0.004 µM.

As to `C#CCn1cc(N2Cc3nc(-c4cnc(OC)c(OC)c4)ccc3C2=O)cn1`, the results for the Ratio Ki in series [1], in [2] and in series [3] were 25, 11 and 12, respectively. The Ki in series [4] was 0.009 µM.

Turning to `COc1cc(-c2ccc3c(n2)CN(c2cnn(CC(F)(F)F)c2)C3=O)cnc1OC`, in series [12], the IC50 was found to be 0.28 µM. In series [4], the Ki amounted to 0.004 µM.

With `CCn1cc(N2Cc3nc(-c4cnc(OC)c(OC)c4)ccc3C2=O)cn1`, the results for the Ratio Ki in series [1], in series [2] and in series [3] were 39, 25 and 14, respectively. Moreover, in series [4], the Ki was determined as 0.008 µM.
